Assay outcomes from PubChem BioAssay.
The list is not random: actives were taken first. Their share in the collection is about 2%.
NR2E3 ag-1 = human photoreceptor-specific nuclear receptor agonism | Q9Y5X4 | CHO-S Gal4-NCOR/VP16-NR2E3 two-hybrid, luciferase | inhibition of corepressor binding, % at 3.98 µM | actives 0.35% (n = 360,000) | AID 602229;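 active = inhibition above the mean of all tested compounds plus 3 SD, cut at about 70% in these data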;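 note: higher means lower luciferase signal from less NR2E3 corepressor binding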
Target sequence (Q9Y5X4 whole entry, looked up, the tested form may be a part): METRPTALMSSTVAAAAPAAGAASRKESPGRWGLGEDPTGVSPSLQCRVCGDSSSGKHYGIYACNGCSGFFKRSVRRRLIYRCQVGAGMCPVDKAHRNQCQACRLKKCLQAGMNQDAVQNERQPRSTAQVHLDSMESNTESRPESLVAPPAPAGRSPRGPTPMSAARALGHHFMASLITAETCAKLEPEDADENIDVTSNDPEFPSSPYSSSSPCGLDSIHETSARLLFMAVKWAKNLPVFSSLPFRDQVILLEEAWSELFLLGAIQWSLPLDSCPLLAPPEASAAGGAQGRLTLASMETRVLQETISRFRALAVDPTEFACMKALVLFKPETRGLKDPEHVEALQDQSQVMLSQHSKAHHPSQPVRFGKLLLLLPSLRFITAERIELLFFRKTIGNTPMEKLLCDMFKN
TROY NFkB inh = inhibitors of TROY-dependent NF-kB signaling; Q293 LMP1-TROYcd NF-kB luciferase reporter, 4 h; inhibition, % at 10 µM; actives 0.98% (n = 360,000); AID 1347056;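 active = compounds whose plate-normalised and pattern-corrected inhibition of the luciferase reporter signal at the single screening dose is 50% or more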
NR2E3 ag-2 = agonists of human nuclear receptor NR2E3; GST-NR2E3/biotin-RetCOR TR-FRET, 1536-well; inhibition of corepressor binding, % at 4.78 µM; actives 0.12% (n = 320,000); AID 2300;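 active = percent inhibition above the cutoff of mean plus 3 SD of all tested compounds, set per screening campaign, cut at about 20% in these data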
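System: GST-tagged NR2E3 plus biotinylated RetCOR corepressor; Buffer or medium: pH 7.5 Tris-based buffer; Probe or stimulus: RetCOR corepressor, biotinylated, 7 nM; Doses: compound at 4.8 µM, single dose; Schedule: 5 h incubation at 4 °C; Technique: time-resolved FRET; Evaluation: percent inhibition of TR-FRET ratio; Replication: one well per compound, singlicate testing.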
EBV LMP1 NFkB = reduces LMP1-driven NF-kappaB luciferase signal; actives 0.69% (n = 350,000); LMP1-induced NF-kappaB luciferase reporter cells, luminescence; inhibition, % at 12.5 µM; AID 504558; in the data active = inhibition above about 41%
HIF activator = HIF pathway transcriptional activation; U2OS HRE-luciferase reporter, luminescence; normalized: DMSO 0%, desferrioxamine 100%; actives 0.32% (n = 300,000); activation, % at 7.5 µM (by protocol);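 active = mean activation of at least 10% of the iron chelator positive control signal, with at least half of replicates also reaching 10%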
Of the large screens only hits and unclear results are named; the others gave an inactive call; ! = a repeat was not active.

Cc1ccc(CN(C)C(=O)CSc2nnc3n2CCCCC3)c(C)c1	none (no result: HIF activator)
CC(C)CC(=O)/C(=C\c1ccc(Cl)cc1Cl)n1cncn1	TROY NFkB inh 74 (no result: NR2E3 ag-2)
CN(C)CCCN(C(=O)CCS(=O)(=O)c1ccccc1)c1nc2cc3c(cc2s1)OCO3	TROY NFkB inh 55.5, HIF activator inconclusive
C=CCn1c(=O)/c(=C/c2ccc(Cl)cc2)s/c1=C(\C#N)c1nnc2n1CCCCC2	EBV LMP1 NFkB 71 (no result: NR2E3 ag-2, HIF activator)
Cc1nn(-c2ccccc2)c(Cl)c1/C=C1\SC(=S)N(CCCCCC(=O)O)C1=O	none
Cc1ccc(CN2C(=O)COc3cc(NS(C)(=O)=O)ccc32)cc1	none (no result: NR2E3 ag-2, HIF activator)
O=C1NC(c2ccc(O)cc2)Nc2ccccc21 (stereo not drawn)	none
O=C1NC(c2cccc(OCc3ccccc3)c2)Nc2ccccc21 (stereo not drawn)	EBV LMP1 NFkB 61 (no result: NR2E3 ag-2, HIF activator)
CCCCc1ccc(NC(=O)CSc2nc(=O)n(CCN(CC)CC)c3c2CCCC3)cc1	TROY NFkB inh 54
CNC1=C(N(C(C)=O)c2ccc(Br)cc2)C(=O)c2ccccc2C1=O	TROY NFkB inh 64.2
COc1ccc(C=Cc2ccc3ccccc3n2)c(OC)c1	EBV LMP1 NFkB 44.6 (no result: NR2E3 ag-2, HIF activator)
OC(c1ccc(F)c(F)c1)c1nc(-c2ccncc2)cs1 (stereo not drawn)	none (no result: NR2E3 ag-2, EBV LMP1 NFkB, HIF activator)
CCCCN1C(=O)N(C)C2NC(=O)NC21 (stereo not drawn)	none
CN1C[C@@H]2[C@@H]3C(=O)N(Cc4ccccc4)C(=O)[C@@H]3[C@](Cc3ccccc3)(C1=O)N2C(=O)c1ccc(Br)cc1	none (no result: NR2E3 ag-2, HIF activator)
O=C(Nc1nnc([C@H]2C[C@H](O)[C@@H](CO)O2)s1)Nc1ccccc1Oc1ccccc1	none (no result: NR2E3 ag-2, EBV LMP1 NFkB, HIF activator)
CC(C(=O)Nc1ccccc1-c1ccccc1)N1CCN(C(=O)c2ccccc2)CC1 (stereo not drawn)	HIF activator 34
O=Nc1c2cc(-c3ccccc3)[nH]nc-2c2ccccc12	TROY NFkB inh 70.7 (no result: NR2E3 ag-2)
COc1ccc(S(=O)(=O)Nc2cccc3c2O[C@H](CN(C)S(=O)(=O)c2ccccc2)[C@@H](C)CN([C@H](C)CO)C3=O)cc1	none (no result: NR2E3 ag-2, HIF activator)
N#Cc1c(Oc2ccc3ccccc3c2)sc(C(=O)c2ccccc2)c1N	EBV LMP1 NFkB 58
Cc1ccc(C(=O)C[n+]2ccccc2)cc1	EBV LMP1 NFkB 68 (no result: NR2E3 ag-2)
Nc1nc(-c2cccs2)c(CC(=O)O)s1	none
CCC(=O)Nc1ccc2c(c1)ncn2-c1ccc(C)cc1	none
O=C(COC(=O)c1cccc([N+](=O)[O-])c1)Nc1ncc(Br)s1	none (no result: NR2E3 ag-2, HIF activator)
CCC1CCCCN1CCCNC(=O)CN1C(=O)COc2ccc(S(=O)(=O)N3CCC(C)CC3)cc21 (stereo not drawn)	none
O=C1N[C@@H](Cc2ccccc2)COC(=O)[C@@H](Cc2ccc(F)cc2)C/C=C\C[C@@H]1CC(=O)N(CCO)Cc1ccccc1	none (no result: NR2E3 ag-2, HIF activator)
CCN(CC(=O)Nc1ccccc1OC)C(=O)c1ccc(NS(=O)(=O)c2ccc(C(C)=O)cc2)cc1	none
COc1cc(OC)c2c(-c3cccc(-c4ccc(C(C)=O)cc4)c3)cc(=O)oc2c1	TROY NFkB inh 56 (no result: NR2E3 ag-2, HIF activator)
CC(=O)N1CCC(C(=O)Nc2ccccc2)(N(Cc2ccccc2)C(=O)c2cccnc2)CC1	TROY NFkB inh 51
CCC(C)N(C(=O)COC(=O)c1ccc(=O)n(Cc2ccccc2)n1)C1CCS(=O)(=O)C1 (stereo not drawn)	none
O=C1N=C(N2CCCCC2)S/C1=C\c1ccncc1	none
Cc1ccc(S(=O)(=O)Nc2cc(-c3ccc(Cl)cc3)nn2C)cc1	HIF activator 19 (no result: EBV LMP1 NFkB)
COc1ccccc1CN(C)C(=O)CN1CCN(CC(=O)Nc2ccccc2Cl)CC1	none (no result: HIF activator)
Cn1c(N)c(C(=O)c2ccc(Cl)c(S(=O)(=O)N3CCCCCC3)c2)c(=O)n(C)c1=O	none (no result: NR2E3 ag-2, HIF activator)
O=C(O)/C=C/C(=O)Nc1ccccc1C(=O)OCC(=O)c1ccc2c(c1)OCCO2	TROY NFkB inh 53 (no result: HIF activator)
COc1ccc(CC(O)CO)cc1OCc1ccccc1 (stereo not drawn)	none (no result: NR2E3 ag-2, HIF activator)
Cc1ccc(-c2nnc3c(C(F)(F)F)nc4ccccc4n23)cc1	none
CC(NC(=O)c1ccc(F)cc1)C(c1cccs1)N1CCN(C)CC1 (stereo not drawn)	none
Cc1ccc(S(=O)(=O)N2CCN(C(=O)COC(=O)COc3ccc(Cl)cc3)CC2)c(C)c1	EBV LMP1 NFkB 58 (no result: NR2E3 ag-2, HIF activator)
Cn1c(=NC(=O)C2CC2)sc2cccc(F)c21	EBV LMP1 NFkB 59.8
O=C(Nc1ccc2c(c1)OCO2)c1cc(C2CCCCN2C(=O)c2ccccc2)on1 (stereo not drawn)	none (no result: NR2E3 ag-2, EBV LMP1 NFkB, HIF activator)
O=S(=O)(Nc1ccc(O)c(Sc2nc3ccccc3s2)c1)c1cccc2ccccc12	TROY NFkB inh 67.5
COc1cccc(OCC(O)CN2CCC(CN3C(=O)c4cccc5cccc(c45)C3=O)CC2)c1 (stereo not drawn)	none
COc1ccc(C(=O)CN2C(=O)c3ccccc3S2(=O)=O)cc1	TROY NFkB inh 85 (no result: EBV LMP1 NFkB)
C=CCn1c2ccccc2c2nnc(SCCCn3c(=O)[nH]c4ccccc43)nc21	TROY NFkB inh 68.4 (no result: NR2E3 ag-2, HIF activator)
CC(=O)c1c(C)[nH]c(C(=O)OCCOc2ccccc2)c1C	TROY NFkB inh 61.6
Cc1nn(C)c(C(=O)Nc2ccc(S(=O)(=O)NC34CC5CC(CC(C5)C3)C4)cc2)c1Br	TROY NFkB inh 51
Cc1ccc[n+](CC(=O)c2ccc(-c3ccccc3)cc2)c1	none
O=C(O)c1cccc(NC(=O)c2ccc(Cl)c(S(=O)(=O)N3CCCCCC3)c2)c1	EBV LMP1 NFkB 57
CN(C)c1ccc(C(CNC(=O)c2cccs2)N(C)C)cc1 (stereo not drawn)	none
COc1ccccc1C(c1nnnn1CC1CCCO1)N1CCC(C(N)=O)CC1 (stereo not drawn)	HIF activator 14.9
COCCn1c(C)cc(C(=O)CSc2nnc3ccccn23)c1C	EBV LMP1 NFkB 50
Cc1ccc(S(=O)(=O)N2CCC[C@H]2C(=O)Nc2ccccc2C)cc1	EBV LMP1 NFkB 70 (no result: NR2E3 ag-2, HIF activator)
CC1CCN(C(=O)/C(=C\c2cccs2)NC(=O)c2ccccc2)CC1	EBV LMP1 NFkB 52.8
O=C(NN=C1c2ccccc2-c2ccccc21)c1ccccc1	none
Oc1ccccc1C=NN=Cc1c(O)ccc2ccccc12	EBV LMP1 NFkB 93 (no result: NR2E3 ag-2, HIF activator)
CCCC(=O)NC(c1ccc2c(c1)OCO2)c1cc(Cl)c2cccnc2c1O (stereo not drawn)	HIF activator 12
O=C1CC(Cc2ccccc2)C(=O)N1CCc1ccc2c(c1)OCO2 (stereo not drawn)	none
CCOC(=O)c1sc(N(Cc2ccccc2)C(=O)COC(=O)c2ccc(O)cc2)nc1C	EBV LMP1 NFkB 53, HIF activator 10.0
COc1ccc(SC[C@H](Cc2ccccc2)N2CC[C@@H](NC(=O)OCc3ccccc3)CCC2=O)cc1	none (no result: HIF activator)
Nc1ccn([C@@H]2O[C@H](CO)[C@@H](O)C2O)c(=O)n1 (stereo partly drawn)	EBV LMP1 NFkB 47
COc1ccc(-c2nc3ccc(Br)cn3c2Cc2cccc(Cl)c2)cc1OC	none (no result: NR2E3 ag-2, EBV LMP1 NFkB, HIF activator)
O=C(c1cc(COc2ccc3ncccc3c2)on1)N1CCCC(O)C1 (stereo not drawn)	none
O=C(O)/C=C/c1ccc([N+](=O)[O-])o1	none
CCN(CC)c1ccc(/C=N/NC(=O)CNC(=O)C2COc3ccccc3O2)c(O)c1 (stereo not drawn)	HIF activator 19
CCC(=O)N(C)/C=C1\Sc2ccccc2C1=O	EBV LMP1 NFkB 76.0
CCOC(=O)CSC1=N/C(=C\c2cccnc2)C(=O)N1c1ccc(OC)cc1	EBV LMP1 NFkB 56
Cc1ccc(Nc2nc(CSc3nnc(-c4ccc(F)cc4)n3C)cs2)cc1	TROY NFkB inh 59
